SIRT5 inh: blocks human SIRT5 desuccinylation of peptide. Q9NXA8. Purified SirT5, succinyl-peptide AMC, trypsin-coupled fluorescence. AID 652115. actives 1.1% (n = 330,000). inhibition, % at 15 µM; in the data active = inhibition above about 15%; inconclusive = no clear call, values can overlap the other calls
E-sel inducer: E-selectin induction on HUVECs. actives 0.37% (n = 260,000). activation, % at 7.58 µM. P16581. HUVEC E-selectin immunofluorescence imaging; normalized: neutral wells 0, TNF-alpha wells 100;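 active = mean E-selectin-positive cell signal at least 10% of the positive control, reached in at least 60% of replicates, without over 20% cell loss; inconclusive = no rule given, readout overlaps actives, possibly toxicity-flagged; inactive = the rest, including those meeting only one limit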
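Read-out basis: % PE-positive cells; Test system: HUVEC primary endothelial cells; Technique: immunofluorescence imaging; Dosing: single-point compound dose.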
ERAP1 inh: inhibitors of human ERAP1 aminopeptidase; Q9NZ08; recombinant ERAP1, Leu-AMC fluorescence, 60 min; inhibition, % at 10.7 µM; actives 0.15% (n = 340,000);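 active = mean replicate inhibition of at least 30%, or all replicates individually reaching that 30% level; inactive = mean below 30% and not every replicate reaching it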;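 note: 0% = neutral control wells and 100% = L-leucinethiol positive control wells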
DENV2 CPE rescue: inhibitors of DENV2 cytopathic effect. DENV2-infected cells, cytopathic effect rescue, plate reader. CPE inhibition, % at 9.99 µM. actives 1.7% (n = 350,000); in the data active = CPE inhibition above about 20%, passing the limit was not always enough; inconclusive = no clear call, values can overlap the other calls; tested in BHK-21 cells;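 note: 0% = median of neutral control wells and 100% = median of positive control wells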
PglD inh: blocks C. jejuni PglD acetyltransferase activity; inhibition, % at 12.5 µM; purified PglD enzyme, DTNB colorimetric CoA detection; actives 0.098% (n = 360,000); in the data active = inhibition above about 16%, passing the limit was not always enough; inconclusive = no clear call, values can overlap the other calls
* marks the source's active call; other numbers are inactive results; ! = repeats disagree. Rows were chosen to be rich in hits. Some 2.5% of all compounds tested hit in one or more screens of this group.

What do the screens show for `C[C@H]1CN([C@@H](C)CO)C(=O)c2cccc(NC(=O)CCCCCC(=O)Nc3ccccc3N)c2O[C@H]1CN(C)CC1CCCCC1`?
SIRT5 inh: -1.6; E-sel inducer: 3.7; ERAP1 inh: -2.0; DENV2 CPE rescue: -3.1

How did C[C@@H]1CN([C@H](C)CO)C(=O)c2cc(N(C)C)ccc2O[C@H]1CN(C)Cc1ccc(C(=O)O)cc1 do in these assays?
SIRT5 inh: 0.8; E-sel inducer: 267.4*; ERAP1 inh: -1.8; DENV2 CPE rescue: 2.0; PglD inh: -2.6

What do the screens show for `O=[N+]([O-])c1ccc(OCCCCN2CCCCC2)cc1`?
E-sel inducer: 0.0; PglD inh: -2.5

How did CCC(=O)N1CC2(C1)[C@@H](c1ccc(-c3ccc(F)cc3)cc1)[C@H](CO)N2C(=O)CC do in these assays?
SIRT5 inh: 0.3; E-sel inducer: -0.1; ERAP1 inh: 2.5; DENV2 CPE rescue: 26.7*

What do the screens show for `COc1ccc(S(=O)(=O)Nc2ccc3c(c2)CC(=O)N([C@@H](C)CO)C[C@H](C)[C@H](CN(C)C(=O)Nc2ccc(C(F)(F)F)cc2)O3)cc1`?
SIRT5 inh: 6.6; E-sel inducer: -2.6; ERAP1 inh: 1.8; DENV2 CPE rescue: -7.4; PglD inh: 0.9

How did COc1ccc(-c2nn(-c3ccccc3)cc2CNCc2cccnc2)c(F)c1 do in these assays?
SIRT5 inh: -0.2; E-sel inducer: 2.6; ERAP1 inh: -2.8; DENV2 CPE rescue: -1.6

What do the screens show for `CC(=O)NC[C@@H]1[C@@H](c2ccc(-c3ccccc3)cc2)[C@@H](CO)N1C(=O)C1CC1`?
SIRT5 inh: -1.1; E-sel inducer: 0.1; ERAP1 inh: 1.6; DENV2 CPE rescue: -15.9; PglD inh: 1.2

What do the screens show for `O=C(CCl)NCCNC(=O)c1cc(OCC(F)(F)F)ccc1OCC(F)(F)F`?
SIRT5 inh: -4.2; ERAP1 inh: -7.8; DENV2 CPE rescue: -3.1

What do the screens show for `Cc1cc(S(=O)(=O)N2CCc3ccccc3C2)ccc1F`?
SIRT5 inh: -6.1; ERAP1 inh: 0.7; DENV2 CPE rescue: -2.4; PglD inh: -7.8

How did COCC#Cc1ccc2c(c1)O[C@@H](CN(C)S(=O)(=O)c1cccc(F)c1)[C@@H](C)CN([C@H](C)CO)S2(=O)=O do in these assays?
SIRT5 inh: 18.6*!; E-sel inducer: -0.5; ERAP1 inh: 2.3; DENV2 CPE rescue: -1.0; PglD inh: -37.8

What do the screens show for `Cc1ccc2nc(N3C(=O)C(O)=C(C(=O)c4ccco4)C3c3ccc(O)cc3)sc2c1` (stereo not drawn)?
SIRT5 inh: 1.6; E-sel inducer: -0.1; ERAP1 inh: -2.2; DENV2 CPE rescue: -2.9; PglD inh: -1.0

What do the screens show for `COc1cc(OC)c(NS(=O)(=O)c2cc(C(=O)OCC(=O)NCC3CCCO3)ccc2OC)cc1Cl` (stereo not drawn)?
SIRT5 inh: 31.3*; ERAP1 inh: 1.0; DENV2 CPE rescue: 15.3

Results for O=C(Nc1ccc2c(c1)[C@@H]1C[C@@H](CC(=O)N3CCCCC3)O[C@@H](CO)[C@@H]1O2)NC1CCCC1 ?
SIRT5 inh: 0.3; E-sel inducer: -0.1; ERAP1 inh: -2.1; DENV2 CPE rescue: 10.0; PglD inh: 0.9

Results for COc1ccc(C#Cc2ccc([C@H]3[C@H](CO)N4CCCCN(C(=O)Nc5ccc(F)cc5)C[C@@H]34)cc2)cc1 ?
SIRT5 inh: -3.8; E-sel inducer: 0.2; ERAP1 inh: -1.2; DENV2 CPE rescue: -5.9; PglD inh: 3.9

How did O=C(NC[C@@H]1N[C@@H](CO)[C@H]1c1ccc(C2=CCCCC2)cc1)c1ccc(F)cc1 do in these assays?
SIRT5 inh: 0.8; E-sel inducer: 0.0; ERAP1 inh: 2.2; DENV2 CPE rescue: 51.5*; PglD inh: -1.6

Results for COc1cccc(OCc2cc(C(=O)N(C)CCC3CCCCO3)no2)c1 (stereo not drawn) ?
SIRT5 inh: -3.0; E-sel inducer: 0.1; ERAP1 inh: -2.6; DENV2 CPE rescue: 39.3*; PglD inh: -6.3

How did O=C(c1cccc(F)c1)N1CCCC(C(=O)N2CCCCCC2)C1 (stereo not drawn) do in these assays?
SIRT5 inh: 27.1*; ERAP1 inh: -5.8; DENV2 CPE rescue: 3.2; PglD inh: -3.1

What do the screens show for `CCN1CCN(C(=O)CN(CC)S(=O)(=O)c2ccc(Cl)cc2)CC1`?
PglD inh: 4.9

How did COC(=O)c1ccc(-c2csc(NC(=O)c3c(C)noc3C)n2)cc1 do in these assays?
SIRT5 inh: -3.6; ERAP1 inh: -0.7; DENV2 CPE rescue: -3.9; PglD inh: 3.6
